Bioassay records as filed in PubChem BioAssay.
This is a sample that favours compounds with a hit; in the whole collection about 6.3% have one here.
E coli WT exp – growth inhibitors of wild-type E. coli, primary screen, strain BW25113, expanded library, OD600; growth inhibition, % at 100 µM; OD600 absorbance; 98,000 compounds, 0.15% hits;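 active = growth inhibition above about 50% at one test dose, limit read from the data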;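 also: growth measured after 20 h incubation at 37 °C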
PostGolgi yeast – phenotypic screen on post-Golgi transport, primary screen; post-Golgi transport phenotypic cell assay; inhibition, % at 10 µM; 98,000 compounds, 0.9% hits;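 also: yeast cells grown in 1536-well plates; yeast grown about 18 h at 30C before absorbance read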
PostGolgi ctrl – growth inhibition of yeast control strain, primary screen, counter-screen for post-Golgi transport modulator project. efflux-deficient yeast background strain, growth absorbance A615, 16 h. inhibition, % at 10 µM. 98,000 compounds, 5% hits
Ecoli tolC – growth inhibitors of E. coli tolC mutant, primary screen, strain BW25113 ΔtolC::kan, 384-well; OD615; growth inhibition, % at 10 µM (by protocol); 65,000 compounds, 2.2% hits; AID 573, 2007;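 active = growth inhibition at or above a cutoff equal to the mean over every tested compound plus 3 SD, cut at about 60% in these data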;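 also: growth measured after 20 h incubation at 37 °C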
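System: E. coli ΔtolC::kan strain BW25113; Buffer or medium: LB broth supplemented with 50 µg/mL kanamycin; Compound: 10 µM final, single dose; Incubation: bacterial growth with compound for 20 h at 37 °C; Signal: A615 absorbance measurement; Evaluation: growth inhibition in percent.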
A number is an active result. Rule as the data show it, unless noted: active = inhibition above about 30%; inactive = the rest.

For O=C(Nc1ccc(Cl)cc1)Nc1ccc(N2CCOCC2)cc1 the results were E coli WT exp inactive, PostGolgi yeast inactive, PostGolgi ctrl inactive and Ecoli tolC inactive.
`O=C(Nc1nc(-c2ccccc2)cs1)C1CCCN(S(=O)(=O)c2ccccc2)C1` (stereo unspecified) gave E coli WT exp inactive, PostGolgi yeast inactive, PostGolgi ctrl inactive and Ecoli tolC inactive.
Screening Cc1ccc(Cc2cnc(NC(=O)c3cccs3)s2)cc1 returned E coli WT exp inactive, PostGolgi yeast inactive and PostGolgi ctrl 41.
COc1ccc(/C=N/n2c(SC)nnc2-c2ccccc2)cc1C was read as E coli WT exp inactive, PostGolgi yeast inactive, PostGolgi ctrl 43 and Ecoli tolC 87.
`CCOC(=O)c1c(-c2ccc(C)o2)csc1NC(=O)CN1CCOCC1` gave E coli WT exp inactive, PostGolgi yeast inactive and PostGolgi ctrl inactive.
`COc1ccc(OC)c(Nc2nc(-c3sc(NC(=O)C(C)(C)C)nc3C)cs2)c1` gave E coli WT exp inactive, PostGolgi yeast inactive and PostGolgi ctrl inactive.
For Cc1cc(C(=O)Nc2c(C)nn(Cc3c(Cl)cccc3Cl)c2C)no1 the results were E coli WT exp inactive, PostGolgi yeast inactive, PostGolgi ctrl 33 and Ecoli tolC inactive.
CCc1ccc(Nc2nc(N)nc(CSc3nnnn3-c3ccccc3)n2)cc1 was read as E coli WT exp inactive, PostGolgi yeast inactive, PostGolgi ctrl 37 and Ecoli tolC inactive.
Screening Cn1cccc1Cc1nnc(SCC(=O)Nc2ccc3c(c2)OCO3)n1-c1ccc(F)cc1 returned E coli WT exp inactive, PostGolgi yeast inactive, PostGolgi ctrl inactive and Ecoli tolC inactive.
CN(C)c1nc2ccc(OCCN3CCCCC3)cc2s1 was read as E coli WT exp inactive, PostGolgi yeast inactive, PostGolgi ctrl inactive and Ecoli tolC inactive.
CCOc1ccccc1-n1c(SCC(=O)N(CC)CC)nnc1-c1ccccn1 was read as E coli WT exp inactive, PostGolgi yeast inactive, PostGolgi ctrl 40 and Ecoli tolC inactive.
`CCOc1cc(CNCc2ccncc2)cc(Br)c1OCc1ccccc1F` gave E coli WT exp inactive, PostGolgi yeast inactive and PostGolgi ctrl inactive.
`COC(=O)c1ccccc1NC(=O)C1CCCN(S(=O)(=O)c2ccccc2)C1` (stereo unspecified) gave E coli WT exp inactive, PostGolgi yeast inactive, PostGolgi ctrl 41 and Ecoli tolC inactive.
`CC(=O)Cc1nsc(NC(=O)c2ccc(COc3ccccc3)o2)n1` gave E coli WT exp inactive, PostGolgi yeast inactive, PostGolgi ctrl inactive and Ecoli tolC inactive.
For CCOC(=O)Cc1csc(NC(=O)c2csc3c2CCCC3)n1 the results were E coli WT exp inactive, PostGolgi yeast inactive, PostGolgi ctrl inactive and Ecoli tolC 64.0.
For N#Cc1ccccc1Sc1ccccc1C(=O)Nc1ccc(Br)cc1 the results were E coli WT exp inactive, PostGolgi yeast inactive and PostGolgi ctrl 37.
Screening O=C(NCc1ccncc1)Nc1cccc(Cl)c1 returned E coli WT exp inactive, PostGolgi yeast inactive and PostGolgi ctrl inactive.
Screening OCCNc1nc(-c2ccccc2)c2ccccc2n1 returned E coli WT exp inactive, PostGolgi yeast inactive, PostGolgi ctrl inactive and Ecoli tolC inactive.
Screening Cc1ccccc1NS(=O)(=O)c1ccc(OCC(=O)N2CCCCC2)cc1 returned E coli WT exp inactive, PostGolgi yeast inactive and PostGolgi ctrl inactive.
Screening CCOC(=O)Cn1nnnc1C(CC)N(Cc1cccs1)Cc1cc2cc(C)ccc2[nH]c1=O (stereo unspecified) returned E coli WT exp inactive, PostGolgi yeast inactive, PostGolgi ctrl inactive and Ecoli tolC inactive.
For CCC(C)Sc1nnc(CSc2nc3nc(C)cc(C)n3n2)o1 (stereo unspecified) the results were E coli WT exp inactive, PostGolgi yeast inactive and PostGolgi ctrl inactive.
`CCCCCC(=O)N1CCCC(c2nc(-c3ccc(OC)cc3)no2)C1` (stereo unspecified) gave E coli WT exp inactive, PostGolgi yeast inactive and PostGolgi ctrl inactive.
For CCc1c(C)sc2nc(C(C)C)nc(SCC(=O)N3CCc4ccccc4C3)c12 the results were E coli WT exp inactive, PostGolgi yeast inactive and PostGolgi ctrl 31.
Screening Cc1ccc(SC/C(O)=C(\C#N)c2nc3ccccc3s2)cc1 returned E coli WT exp inactive, PostGolgi yeast inactive, PostGolgi ctrl inactive and Ecoli tolC 83.
`COc1ccc(S(=O)(=O)Cc2ccc(C(=O)N3CCN(c4cccc(C)c4C)CC3)o2)cc1` gave E coli WT exp inactive, PostGolgi yeast inactive, PostGolgi ctrl 35 and Ecoli tolC inactive.
O=C(c1ccco1)N(CCC(c1ccccc1)c1ccco1)Cc1ccc(F)cc1 (stereo unspecified) was read as E coli WT exp inactive, PostGolgi yeast inactive and PostGolgi ctrl 39.8.
For O=C(NCCCn1ccnc1)c1cc2c(s1)CCCCC2 the results were E coli WT exp inactive, PostGolgi yeast inactive, PostGolgi ctrl inactive and Ecoli tolC inactive.
`CC1(C)Cc2c(C#N)c(N3CCN(C(=O)c4ccccc4)CC3)nc(-c3ccco3)c2CS1` gave E coli WT exp inactive, PostGolgi yeast inactive, PostGolgi ctrl 35 and Ecoli tolC inactive.
Screening CC(C)(C)Nc1nc(NN)nc(NC(C)(C)C)n1 returned E coli WT exp inactive, PostGolgi yeast inactive and PostGolgi ctrl inactive.
`COCCN(CC(=O)NC1CCCCC1)C(=O)CSc1nc2ccccc2o1` gave E coli WT exp inactive, PostGolgi yeast inactive, PostGolgi ctrl inactive and Ecoli tolC inactive.
`CCc1ccc(S(=O)(=O)c2n[nH]n3c2nc(=O)c2ccccc23)cc1` gave E coli WT exp inactive, PostGolgi yeast inactive, PostGolgi ctrl 49.5 and Ecoli tolC inactive.
c1ccc(-c2nc(CSc3nnc(-c4cccs4)o3)cs2)cc1 was read as E coli WT exp inactive, PostGolgi yeast inactive, PostGolgi ctrl inactive and Ecoli tolC 63.3.
`O=C(NCC1COc2ccccc2O1)c1ccc(NC(=O)c2ccco2)cc1` (stereo unspecified) gave E coli WT exp inactive, PostGolgi yeast inactive, PostGolgi ctrl inactive and Ecoli tolC inactive.
Cc1ccccc1NC(=O)C1CCCN(S(=O)(=O)c2cnc[nH]2)C1 (stereo unspecified) was read as E coli WT exp inactive, PostGolgi yeast inactive, PostGolgi ctrl 60 and Ecoli tolC inactive.
Screening CCOc1cc(N2CCOCC2)c(OCC)cc1NC(=O)CN1C(=O)NC2(CCc3ccccc32)C1=O (stereo unspecified) returned E coli WT exp inactive, PostGolgi yeast inactive and PostGolgi ctrl inactive.
Nn1c(CN2CCCCC2)nc2ccccc2c1=O was read as E coli WT exp inactive, PostGolgi yeast inactive, PostGolgi ctrl 31 and Ecoli tolC inactive.
For O=C(COc1ccc(S(=O)(=O)NC2CCCC2)cc1)N1CCCCCC1 the results were E coli WT exp inactive, PostGolgi yeast inactive, PostGolgi ctrl inactive and Ecoli tolC inactive.
Brc1ccc(C2C3=C(Nc4ncnn42)c2ccccc2OC3c2ccncc2)cc1 (stereo unspecified) was read as E coli WT exp inactive, PostGolgi yeast inactive and PostGolgi ctrl 40.
For CCOC(=O)c1cc(C#N)c(NCc2ccccc2)nc1C the results were E coli WT exp inactive, PostGolgi yeast inactive, PostGolgi ctrl inactive and Ecoli tolC inactive.
`O=C(c1ccccc1CCc1ccccc1)N1CCN(c2ccccn2)CC1` gave E coli WT exp inactive, PostGolgi yeast inactive, PostGolgi ctrl inactive and Ecoli tolC 79.
`CCCCCCn1c2c(c(=N)c3c1CCC3)CCC2` gave E coli WT exp inactive, PostGolgi yeast inactive, PostGolgi ctrl inactive and Ecoli tolC 90.
For CO/N=C/c1ccc(Sc2ccc(C)cc2)c([N+](=O)[O-])c1 the results were E coli WT exp inactive, PostGolgi yeast inactive and PostGolgi ctrl inactive.
